How the values were obtained:
Mus musculus [1] = test: Antidiabetic activity in glucose-treated C57BL/J6 db/db mouse assessed as reduction of glucose AUC at 50 mg/kg, po preincubated for 30 mins followed by glucose challenge measured after 30 to 180 mins by oral glucose tolerance test relative to control; type: functional; design: scale not given: the % may be the effect or the level left; settings: in the assay text read “C57BL/J6 mouse” for “C57BL/J6 db/db mouse”
In short: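 Oral glucose tolerance test. Mice: eight-week-old male C57BL/6 or ten-week-old male C57BLKS/J db/db, fasted overnight with water. Compound or 0.5% methylcellulose vehicle given orally, then an oral 2 g/kg glucose challenge 30 min later. Tail-tip blood glucose was read just before and at 30, 60, 90, 120 and 180 min. AUC was calculated from the time–glucose curve; n = 6.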

Hexokinase-4 = biological target: T1, Hexokinase-4 (Homo sapiens, UniProt P35557); test: Activation of recombinant human pancreatic glucokinase using 10 mM glucose by spectrophotometry
T1 sequence (P35557 whole entry): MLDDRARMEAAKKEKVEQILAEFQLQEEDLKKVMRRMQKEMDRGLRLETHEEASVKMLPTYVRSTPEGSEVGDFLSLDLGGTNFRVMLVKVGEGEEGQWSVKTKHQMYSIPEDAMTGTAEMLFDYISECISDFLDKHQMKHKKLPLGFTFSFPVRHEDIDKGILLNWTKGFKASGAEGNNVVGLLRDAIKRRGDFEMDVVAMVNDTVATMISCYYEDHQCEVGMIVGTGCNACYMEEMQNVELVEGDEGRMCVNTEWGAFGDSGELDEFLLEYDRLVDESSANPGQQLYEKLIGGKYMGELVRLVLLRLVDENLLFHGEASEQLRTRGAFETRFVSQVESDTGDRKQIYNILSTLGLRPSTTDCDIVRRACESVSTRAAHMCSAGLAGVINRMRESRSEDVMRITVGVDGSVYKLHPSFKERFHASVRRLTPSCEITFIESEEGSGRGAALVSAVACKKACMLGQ
In short: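 Purified recombinant human pancreatic glucokinase, compounds in DMSO. Buffer: 25 mM HEPES pH 7.4, 10 mM glucose, 25 mM KCl, 1 mM MgCl2, 1 mM DTT, 1 mM ATP, 1 mM NADP, 2.5 U/mL G6PDH. Activity was expressed against DMSO-only control (100%). EC50 came from 12 concentrations fitted to a variable-slope sigmoidal curve. Values are means of three duplicate runs.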

Hepatocyte = test: Induction of 2-Deoxy-D-[3H]-glucose uptake in rat Hepatocytes using 5.5 mM glucose after 4 hrs by liquid scintillation counting; type: functional
In short: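 Rat primary hepatocytes, isolated by collagenase liver perfusion, viability over 85%. Cells attached 36 h on collagen I in MEM with 10% FBS, then serum-starved 12 h. Incubated 4 h in serum-free MEM with 5.5 mM glucose and 2-deoxy-D-[3H]-glucose, with or without compound. Washed in ice-cold PBS, lysed in 0.1 N NaOH, scintillation counted, expressed as % increase over control.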

Mus musculus [2] = test: Antidiabetic activity in glucose-treated C57BL/J6 mouse assessed as reduction of glucose AUC at 300 mg/kg, po preincubated for 30 mins followed by glucose challenge measured after 30 to 180 mins by oral glucose tolerance test relative to control; design: scale not given: the % may be the effect or the level left
Mus musculus [3] = test: Toxicity in fasting C57BL/J6 mouse assessed as glucose lowering effect at 30 mg/kg, po after 30 to 360 mins; type: organism-based; design: dose 30 mg/kg, route oral; settings: in vivo
In short: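 Eight-week-old male C57BL/6 mice were fasted 6 h with free access to water, then dosed orally with compound or 0.5% methylcellulose vehicle, with no glucose challenge. Blood glucose was followed up to 360 min, n = 6 per group.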

| Structure (SMILES) | EC50 (Hexokinase-4) [nM] | Activity (Mus musculus [1]) [%] | fold change (FC) (Hepatocyte) | Activity (Mus musculus [2]) [%] | Activity (Mus musculus [3]) |
| --- | --- | --- | --- | --- | --- |
| Cc1cccnc1-c1cc(Oc2ccc(S(C)(=O)=O)cc2)cc(C(=O)Nc2nccs2)c1 | 95 | 29.8 | 1.98 | – | – |
| Cc1cccnc1-c1cc(Oc2ccc(S(C)(=O)=O)cc2)cc(C(=O)Nc2nc(CC(=O)NC3CC3)cs2)c1 | 103 | -3.1 | 1.8 | – | – |
| CCNC(=O)Cc1csc(NC(=O)c2cc(Oc3ccc(S(C)(=O)=O)cc3)cc(-c3ncccc3C)c2)n1 | 5 | -0.3 | 2.54 | – | – |
| CCN(CC)Cc1csc(NC(=O)c2cc(Oc3ccc(S(C)(=O)=O)cc3)cc(-c3ncccc3C)c2)n1 | > 50000 | – | – | – | – |
| Cc1cccnc1-c1cc(Oc2ccc(S(C)(=O)=O)cc2)cc(C(=O)Nc2nc(CN3CCOCC3)cs2)c1 | 212 | – | 2.1 | – | – |
| Cc1cccnc1-c1cc(Oc2ccc(S(C)(=O)=O)cc2)cc(C(=O)Nc2nc(CN3CCN(C)CC3)cs2)c1 | 688 | 4.4 | 1.19 | – | – |
| COCCN(CCOC)Cc1csc(NC(=O)c2cc(Oc3ccc(S(C)(=O)=O)cc3)cc(-c3ncccc3C)c2)n1 | 2430 | 20.2 | 2.02 | – | – |
| COCC(C)NCc1csc(NC(=O)c2cc(Oc3ccc(S(C)(=O)=O)cc3)cc(-c3ncccc3C)c2)n1 (centres undefined) | 8 | – | 1.72 | – | – |
| COC(CNCc1csc(NC(=O)c2cc(Oc3ccc(S(C)(=O)=O)cc3)cc(-c3ncccc3C)c2)n1)OC | 33 | – | 1.92 | – | – |
| Cc1cccnc1-c1cc(Oc2ccc(S(C)(=O)=O)cc2)cc(C(=O)Nc2nc(CNC(C)C)cs2)c1 | 463 | 2.2 | 1.47 | – | – |
| CCCNCc1csc(NC(=O)c2cc(Oc3ccc(S(C)(=O)=O)cc3)cc(-c3ncccc3C)c2)n1 | > 50000 | – | – | – | – |
| Cc1cccnc1-c1cc(Oc2ccc(S(C)(=O)=O)cc2)cc(C(=O)Nc2ccn(C)n2)c1 | 807 | 24.1 | 1.74 | – | – |
| CCOCn1ccc(NC(=O)c2cc(Oc3ccc(S(C)(=O)=O)cc3)cc(-c3ncccc3C)c2)n1 | > 50000 | – | – | – | – |
| CN(C)C(=N)NC(=N)N [METFORMIN] | – | – | – | 29.9 | – |
| N[C@@H](CC(=O)N1CCn2c(nnc2C(F)(F)F)C1)Cc1cc(F)c(F)cc1F [SITAGLIPTIN] | – | – | – | – | Non-toxic |

The next lines start with results.

| EC50 (Hexokinase-4) [nM] | Structure (SMILES) | Activity (Mus musculus [1]) [%] | fold change (FC) (Hepatocyte) | Activity (Mus musculus [2]) [%] | Activity (Mus musculus [3]) |
| --- | --- | --- | --- | --- | --- |
| 238 | Cc1cccnc1-c1cc(Oc2ccc(S(C)(=O)=O)cc2)cc(C(=O)Nc2ncc(F)s2)c1 | 22.6 | 1.75 | – | – |
| 7460 | COCCN(C)Cc1csc(NC(=O)c2cc(Oc3ccc(S(C)(=O)=O)cc3)cc(-c3ncccc3C)c2)n1 | – | 1.46 | – | – |
| > 50000 | Cc1cccnc1-c1cc(Oc2ccc(S(C)(=O)=O)cc2)cc(C(=O)Nc2nc(CN3CCNCC3)cs2)c1 | – | – | – | – |
| 106 | C#CCNCc1csc(NC(=O)c2cc(Oc3ccc(S(C)(=O)=O)cc3)cc(-c3ncccc3C)c2)n1 | – | 2.35 | – | – |
| > 50000 | CCN(CC)CCn1ccc(NC(=O)c2cc(Oc3ccc(S(C)(=O)=O)cc3)cc(-c3ncccc3C)c2)n1 | – | – | – | – |
| 441 | Cc1cccnc1-c1cc(Oc2ccc(S(C)(=O)=O)cc2)cc(C(=O)Nc2ccn(CCN3CCOCC3)n2)c1 | 17.8 | 1.86 | – | – |

Source: ChEMBL document CHEMBL3232870, “Discovery of 3-(4-methanesulfonylphenoxy)-N-[1-(2-methoxy-ethoxymethyl)-1H-pyrazol-3-yl]-5-(3-methylpyridin-2-yl)-benzamide as a novel glucokinase activator (GKA) for the treatment of type 2 diabetes mellitus” (Bioorg Med Chem, 2014)
